ChEMBL document CHEMBL1152591, “Design, synthesis and structure-activity relationship of 2-(3',4',5'-trimethoxybenzoyl)-benzo[b]furan derivatives as a novel class of inhibitors of tubulin polymerization” (Bioorg Med Chem, 2009)

How the values were obtained:
K562 [1] = assay: Cell cycle arrest in human K562 cells assessed as accumulation at sub-G0/G1 phase at 230 nM after 24 hrs by flow cytometry; format: functional
In short: (§1)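 K562 leukaemia cells were cultured for 24 h with compound at one fixed concentration. DNA content per cell was measured by the standard propidium iodide procedure and flow cytometry. Proportions of cells in the sub-G0–G1 (apoptotic), G0–G1, S and G2–M peaks were compared with an untreated control.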

[2] = Inhibition of bovine tubulin polymerization; design: species or system Bos taurus
In short: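 Purified bovine brain tubulin (10 μM) in glutamate buffer was preincubated with varying compound concentrations at 30 °C, then cooled to 0 °C. GTP was added and the mixture warmed to 30 °C in a recording spectrophotometer. Assembly was followed by turbidity.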

L1210 = assay: Cytotoxicity against mouse L1210 cells after 2 days; format: functional, cell-based; settings: L1210, 48 h
In short: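 Cells were incubated with the compounds at 37 °C for two days, then counted on a Coulter counter. IC50 is the concentration that inhibits cell proliferation by 50%.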

FM3A = assay: Cytotoxicity against mouse FM3A0 cells after 2 days; format: functional, cell-based; settings: 48 h
CCRF-CEM = assay: Cytotoxicity against human CEM cells after 2 days; format: functional, cell-based; settings: 48 h
K562 [3] = assay: Cell cycle arrest in human K562 cells assessed as accumulation at G1 phase at 230 nM after 24 hrs by flow cytometry; format: functional; in short: as §1
K562 [4] = assay: Cell cycle arrest in human K562 cells assessed as accumulation at G2 phase at 230 nM after 24 hrs by flow cytometry; format: functional; in short: as §1
Bos taurus = species: Bos taurus; assay: Displacement of [3H]colchicine from bovine tubulin at 5 uM
In short: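 Reaction mixtures held 1 μM bovine brain tubulin, 5 μM [3H]colchicine and 5 μM test compound. Inhibition of radiolabelled colchicine binding to tubulin is expressed as percent inhibition.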

[5] = Cytotoxicity against human Molt4/C8 cells after 2 days; settings: MOLT-4, 48 h
K562 [6] = assay: Cell cycle arrest in human K562 cells assessed as accumulation at S phase at 230 nM after 24 hrs by flow cytometry; format: functional; in short: as §1
HeLa = assay: Cytotoxicity against human HeLa cells after 2 days; format: functional, cell-based; settings: 48 h
K562 [7] = assay: Cell cycle arrest in human K562 cells assessed as accumulation at S phase at 480 nM after 24 hrs by flow cytometry; format: functional
K562 [8] = assay: Cell cycle arrest in human K562 cells assessed as accumulation at G1 phase at 480 nM after 24 hrs by flow cytometry; format: functional
K562 [9] = assay: Cell cycle arrest in human K562 cells assessed as accumulation at G2 phase at 480 nM after 24 hrs by flow cytometry; format: functional
K562 [10] = assay: Cell cycle arrest in human K562 cells assessed as accumulation at sub-G0/G1 phase at 480 nM after 24 hrs by flow cytometry; format: functional
K562 [11] = assay: Cell cycle arrest in human K562 cells assessed as accumulation at G1 phase at 420 nM after 24 hrs by flow cytometry; format: functional
K562 [12] = assay: Cell cycle arrest in human K562 cells assessed as accumulation at G2 phase at 420 nM after 24 hrs by flow cytometry; format: functional
K562 [13] = assay: Cell cycle arrest in human K562 cells assessed as accumulation at S phase at 420 nM after 24 hrs by flow cytometry; format: functional
K562 [14] = assay: Cell cycle arrest in human K562 cells assessed as accumulation at sub-G0/G1 phase at 420 nM after 24 hrs by flow cytometry; format: functional
K562 [15] = assay: Cell cycle arrest in human K562 cells assessed as accumulation at G2 phase at 530 nM after 24 hrs by flow cytometry; format: functional; in short: as §1
K562 [16] = assay: Cell cycle arrest in human K562 cells assessed as accumulation at G1 phase at 530 nM after 24 hrs by flow cytometry; format: functional; in short: as §1
K562 [17] = assay: Cell cycle arrest in human K562 cells assessed as accumulation at S phase at 530 nM after 24 hrs by flow cytometry; format: functional; in short: as §1
K562 [18] = assay: Cell cycle arrest in human K562 cells assessed as accumulation at sub-G0/G1 phase at 530 nM after 24 hrs by flow cytometry; format: functional; in short: as §1
K562 [19] = assay: Cell cycle arrest in human K562 cells assessed as accumulation at G1 phase at 16 nM after 24 hrs by flow cytometry; format: functional; in short: as §1
K562 [20] = assay: Cell cycle arrest in human K562 cells assessed as accumulation at G2 phase at 16 nM after 24 hrs by flow cytometry; format: functional; in short: as §1
K562 [21] = assay: Cell cycle arrest in human K562 cells assessed as accumulation at sub-G0/G1 phase at 16 nM after 24 hrs by flow cytometry; format: functional; in short: as §1
K562 [22] = assay: Cell cycle arrest in human K562 cells assessed as accumulation at S phase at 16 nM after 24 hrs by flow cytometry; format: functional; in short: as §1
K562 [23] = assay: Cell cycle arrest in human K562 cells assessed as accumulation at sub-G0/G1 phase at 1.62 µM after 24 hrs by flow cytometry
K562 [24] = assay: Cell cycle arrest in human K562 cells assessed as accumulation at G2 phase at 1.62 µM after 24 hrs by flow cytometry
K562 [25] = assay: Cell cycle arrest in human K562 cells assessed as accumulation at G1 phase at 1.62 µM after 24 hrs by flow cytometry
K562 [26] = assay: Cell cycle arrest in human K562 cells assessed as accumulation at S phase at 1.62 µM after 24 hrs by flow cytometry
K562 [27] = assay: Cell cycle arrest in human K562 cells assessed as accumulation at sub-G0/G1 phase at 980 nM after 24 hrs by flow cytometry; format: functional; in short: as §1
K562 [28] = assay: Cell cycle arrest in human K562 cells assessed as accumulation at G1 phase at 980 nM after 24 hrs by flow cytometry; format: functional; in short: as §1
K562 [29] = assay: Cell cycle arrest in human K562 cells assessed as accumulation at S phase at 980 nM after 24 hrs by flow cytometry; format: functional; in short: as §1
K562 [30] = assay: Cell cycle arrest in human K562 cells assessed as accumulation at G2 phase at 980 nM after 24 hrs by flow cytometry; format: functional; in short: as §1

SMILES	IC50 (L1210) [nM]	IC50 (FM3A) [nM]	IC50 (CCRF-CEM) [nM]	IC50 [5] [nM]	IC50 (HeLa) [nM]	also measured
COc1ccc2oc(C(=O)c3cc(OC)c(OC)c(OC)c3)c(C)c2c1	2300	4400	400	1900	–	Activity (K562 [1]): 18.18%; IC50 [2]: 1200 nM; Activity (K562 [3]): 1.44%; Activity (K562 [4]): 58.18%; Activity (Bos taurus): 65%; Activity (K562 [6]): 40.38%
COc1ccc2cc(Cc3cc(OC)c(OC)c(OC)c3)oc2c1	2300	2600	1500	770	680	–
COc1cc(C(=O)c2oc3ccc(O)cc3c2C)cc(OC)c1OC	800	430	430	240	290	Activity (K562 [7]): 33.83%; Activity (K562 [8]): 18.79%; IC50 [2]: 1100 nM; Activity (K562 [9]): 47.38%; Activity (K562 [10]): 22.13%; Activity (Bos taurus): 69%
COc1cc(C(=O)c2oc3cccc(OC)c3c2C)cc(OC)c1OC	590	570	490	200	340	IC50 [2]: 1800 nM; Activity (K562 [11]): 7.7%; Activity (K562 [12]): 50.2%; Activity (K562 [13]): 42.1%; Activity (K562 [14]): 21.24%; Activity (Bos taurus): 66%
COc1cc(C(=O)c2cc3ccc(O)cc3o2)cc(OC)c1OC	> 10000	> 10000	> 10000	> 10000	> 10000	–
COc1cc(C(=O)c2cc3cc(C)ccc3o2)cc(OC)c1OC	7100	8400	7200	2500	> 10	–
COc1ccc2cc(C(=S)c3cc(OC)c(OC)c(OC)c3)oc2c1	180	320	220	100	100	–
COc1ccc2cc(C(=O)c3cc(OC)c(OC)c(OC)c3)oc2c1	90	100	70	59	110	IC50 [2]: 700 nM; Activity (K562 [11]): 1.83%; Activity (K562 [12]): 59.11%; Activity (K562 [13]): 39.06%; Activity (K562 [14]): 16.36%; Activity (Bos taurus): 79%
COc1cc(C(=O)c2cc3ccccc3o2)cc(OC)c1OC	> 10000	> 10000	> 10000	8000	–	–
COc1cc(C(=O)c2cc3cc(Br)ccc3o2)cc(OC)c1OC	> 10000	> 10000	> 10000	> 10000	> 10000	–
COc1cc(C(=O)c2cc3cc(OC)c(OC)c(OC)c3o2)cc(OC)c1OC	> 10000	> 10000	> 10000	> 10000	> 10000	–
COc1cc(C(=O)c2oc3cccc(O)c3c2C)cc(OC)c1OC	480	330	100	84	130	Activity (K562 [15]): 65.12%; IC50 [2]: 570 nM; Activity (K562 [16]): 8.52%; Activity (K562 [17]): 26.37%; Activity (K562 [18]): 7.6%; Activity (Bos taurus): 85%
COc1cc(C(=O)c2oc3c(OC)cccc3c2C)cc(OC)c1OC	1700	1700	2400	400	530	–
COc1ccc2c(N(C)C)c(C(=O)c3cc(OC)c(OC)c(OC)c3)oc2c1	–	–	–	48	–	–
COc1ccc2c3c(oc2c1)C(=O)c1cc(OC)c(OC)c(OC)c1-3	> 10000	> 10000	> 10000	> 10000	> 10000	–
COc1cc(C(=O)c2oc3ccccc3c2C)cc(OC)c1OC	2100	2100	2000	1300	890	–

SMILES	IC50 (L1210) [nM]	IC50 (FM3A) [nM]	IC50 (CCRF-CEM) [nM]	IC50 [5] [nM]	IC50 (HeLa) [nM]	also measured
COc1ccc(/C=C\c2cc(OC)c(OC)c(OC)c2)cc1O	–	–	–	–	–	Activity (Bos taurus): 99%
COc1cc2cc(C(=O)c3cc(OC)c(OC)c(OC)c3)oc2cc1OC	1800	1200	1900	770	570	–
COc1ccc2cc(C(O)c3cc(OC)c(OC)c(OC)c3)oc2c1 (configuration not stated)	> 10000	7010	> 10000	3000	> 10000	–
COc1ccc2c(N)c(C(=O)c3cc(OC)c(OC)c(OC)c3)oc2c1	–	–	–	140	–	–
COc1cc(C(=O)c2cc3cccc(O)c3o2)cc(OC)c1OC	> 10000	> 10000	> 10000	> 10000	> 10000	–
COc1cc(C(=O)c2cc3ccc(OC)c(O)c3o2)cc(OC)c1OC	> 10000	> 10000	> 10000	> 10000	> 10000	–
COc1ccc2cc(C(OC)c3cc(OC)c(OC)c(OC)c3)oc2c1 (configuration not stated)	> 10000	> 10000	> 10000	> 10000	4400	–
CCOc1ccc2c(C)c(C(=O)c3cc(OC)c(OC)c(OC)c3)oc2c1	2	2.8	2.8	1.2	6.3	IC50 [2]: 430 nM; Activity (K562 [19]): 3.67%; Activity (K562 [20]): 70.99%; Activity (K562 [21]): 13.24%; Activity (Bos taurus): 96%; Activity (K562 [22]): 25.34%
COc1ccc2oc(C(=O)c3cc(OC)c(OC)c(OC)c3)cc2c1	> 10000	> 10000	> 10000	9400	> 10000	–
COc1cc(C(=O)c2cc3cc(O)ccc3o2)cc(OC)c1OC	> 10000	> 10000	> 10000	> 10000	> 10000	–
COc1cc(C(=O)c2cc3cc(Cl)ccc3o2)cc(OC)c1OC	> 10000	> 10000	> 10000	> 10000	> 10000	–
COc1cc(C(=O)c2cc3cccc(OC)c3o2)cc(OC)c1OC	> 10000	> 10000	> 10000	7800	> 10000	–
COc1cc(C(=O)c2oc3cc(F)ccc3c2C)cc(OC)c1OC	3500	3700	2700	2100	–	IC50 [2]: 6900 nM; Activity (K562 [23]): 44.32%; Activity (K562 [24]): 47.46%; Activity (K562 [25]): 8.23%; Activity (K562 [26]): 44.32%
COc1cc(C(=O)c2oc3cc(O)ccc3c2C)cc(OC)c1OC	> 10000	> 10000	4300	1300	260	–
COc1cc(C(=O)c2cc3c(OC)cccc3o2)cc(OC)c1OC	410	550	870	360	410	Activity (K562 [27]): 20.71%; IC50 [2]: 1100 nM; Activity (K562 [28]): 4.14%; Activity (K562 [29]): 37.4%; Activity (Bos taurus): 76%; Activity (K562 [30]): 58.46%
